Measurements taken from PMC9283749 (Clinical and Translational Science, 2022).
Values after ≈ are worked out from the molar mass of the structure shown. “Also recorded” adds a separate entry of the source.

Tests used:
[1] = system: skin AXIN2 mRNA expression; assay: Exposure-response analysis for biomarker; type: in vivo; settings: Homo sapiens, read-out: WNT974 concentration resulting in 50% Emax (EC50), skin AXIN2 reduction, estimated mean (90% prediction interval)
CYP3A4 = settings: cited from earlier work
[2] = system: patients with advanced solid tumors; settings: cited from earlier work
[3] = cited from earlier work
CYP3A = settings: in vitro; cited from earlier work
[4] = cited from earlier work; remark: listed apart in the source
[5] = system: patients with advanced solid tumors; assay: Phase I first-in-human study, safety and antitumor activity; type: in vivo
Procedure, shortened: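 Patients with advanced solid tumours. Without run-in, patients got 5, 7.5, 10, 15, 20, 22.5 or 30 mg continuous q.d.; 30 or 45 mg intermittent q.d. (4 days on/3 off); or 5 mg continuous b.i.d. Adverse events were graded by CTCAE v4.03.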

[6] = Simulated steady-state PK from the PopPK model; type: in vivo, human
Procedure, shortened: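 Steady-state C1D15 plasma profiles simulated from the final population PK model in 200–500 hypothetical patients per continuous once-daily dosing scenario. Cmin, Cmax and AUC24h derived from the simulated profiles.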

[7] = system: xenograft and Wnt ligand-driven mouse tumor models; settings: cited from earlier work
Porcupine = settings: read-out: in vitro cellular IC50 for Porcupine; cited from earlier work
Population PK modeling = type: in vivo, human; settings: patients, 5-45 mg oral
Procedure, shortened: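 Pooled 1098 plasma concentrations from 66 patients across 10 oral regimens, measured by LC-MS/MS (LLOQ 1.0 ng/ml). Serial sampling to 24 h on C1D1 and C1D15, plus predose troughs. Two-compartment model with first-order absorption, lag time and linear clearance, fitted in log domain by FOCE in NONMEM. Log-normal interindividual variability on Ka, CL, Vc, CLd, Vp and Tlag; baseline covariates screened.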

Cc1cc(-c2ncc(CC(=O)Nc3ccc(-c4cnccn4)cn3)cc2C)ccn1 [WNT974]
EC50 [1]: 0.45 ng/mL (≈ 1.14 nM) | metabolism (CYP3A4): extensively metabolized, primarily by CYP3A4 | patients with dysgeusia (most common adverse event) ([2]; FIH study): ~ 50 % of patients | best response: patients with stable disease ([2]; dose-expansion part of the single-agent study): 16 % of patients | mean unbound Cmin ([3]; C1D15, continuous q.d. dose of 5-30 mg): 1.1 to 7.6 nM | dose proportionality of exposure ([3]; dose range 5-45 mg): dose proportional | mean t1/2 ([3]; patients, oral administration): 5 to 8 h | median Tmax ([3]; patients, oral administration): 1 to 3 h | CYP3A inhibition (CYP3A): moderate reversible inhibitor | elimination half-life (t1/2) ([4]; all the animal species (mouse, rat, dog)): 0.6 to 2.2 h | oral bioavailability ([4]; mouse, rat, and dog): 60–100% | maximum tolerated dose (MTD) ([5]; dose-escalation part, 5-45 mg): not established | antitumor activity in patients ([5]; dose-escalation study): limited antitumor activity | Predicted steady-state AUC24h, mean (90% confidence interval) ([6]; 5 mg q.d.): 233 (133–445) ng h/ml | Predicted steady-state Cmax, mean (90% confidence interval) ([6]; 5 mg q.d.): 28.1 (13.7–59.1) ng/ml | Predicted steady-state Cmin, mean (90% confidence interval) ([6]; 5 mg q.d.): 2.83 (0.835–8.02) ng/ml | Predicted steady-state AUC24h, mean (90% confidence interval) ([6]; 10 mg q.d.): 468 (254–880) ng h/ml | Predicted steady-state Cmax, mean (90% confidence interval) ([6]; 10 mg q.d.): 55.7 (26.1–109) ng/ml | Predicted steady-state Cmin, mean (90% confidence interval) ([6]; 10 mg q.d.): 5.78 (1.66–16.3) ng/ml | Predicted steady-state AUC24h, mean (90% confidence interval) ([6]; 15 mg q.d.): 699 (394–1294) ng h/ml | Predicted steady-state Cmax, mean (90% confidence interval) ([6]; 15 mg q.d.): 80.6 (41.7–166) ng/ml | Predicted steady-state Cmin, mean (90% confidence interval) ([6]; 15 mg q.d.): 8.21 (2.60–24.3) ng/ml | antitumor activity ([7]; preclinical tumor models): exhibited antitumor activity; also recorded: potent antitumor activity | AXIN2 mRNA expression in tumors ([7]; xenograft and Wnt ligand-driven mouse tumor models): reduction of AXIN2 mRNA expression in tumors | IC50 (Porcupine): 400 pM | Absorption lag time (Tlag), population estimate (%RSE) (Population PK modeling): 0.412 (3.2) h | Apparent central clearance (CL/F), population estimate (%RSE) (Population PK modeling): 20.7 (3.9) L/h | Central volume of distribution (Vc), population estimate (%RSE) (Population PK modeling): 138 (2.0) L | Distribution clearance (CLd), population estimate (%RSE) (Population PK modeling): 7.11 (9.4) L/h | Peripheral volume of distribution (Vp), population estimate (%RSE) (Population PK modeling): 260 (9.4) L | Absorption rate constant (Ka), population estimate (%RSE) (Population PK modeling; 66 patients): 1.60 (17.0) 1/h
